From PubChem
An excerpt weighted towards active compounds, which were near 3.4% of everything screened.
MLL AF4-AF9 inh: inhibitors of AF4 peptide binding to AF9, primary screen, biochemical, AlphaScreen, biotin-AF4 peptide, FLAG-AF9, single point; 350,000 compounds, 0.47% hits; Protein AF-9 (Homo sapiens), P42568; AID 651704, 2012; inhibition, % at 10 µM;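 active = every replicate reaching a set inhibition limit, whatever the replicate mean, cut at about 25% in these data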;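 also: 0% = plate neutral control median and 100% = total signal loss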
S100A4 inh HTS: inhibitors of S100A4-myosin IIA peptide binding, primary screen, biochemical, fluorescence polarization, TAMRA-MyoIIA peptide; inhibition, % at 10.7 µM; 360,000 compounds, 0.14% hits; AID 652163, 2013;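 active = mean inhibition of at least 70% across replicates, with every replicate also reaching that level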
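Material: S100A4 monomer (human). Medium: Calcium-containing HEPES buffer, pH 7.2. Probe or stimulus: labelled myosin peptide probe, 5 nM. Compound dosing: one concentration per compound. Timing: polarization read 5 min after assay mix addition, stable 5–60 min. Benchmarks: DMSO as neutral control, TFP as positive control.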
SIRT5 inh: SIRT5 desuccinylase inhibitors, primary screen, biochemical, fluorescence imaging, single point, set 5; AID 652115, 2013; 330,000 compounds, 1.1% hits; NAD-dependent protein deacylase sirtuin-5, mitochondrial (Homo sapiens), Q9NXA8; inhibition, % at 15 µM; Purified SirT5, succinyl-peptide AMC, trypsin-coupled fluorescence; in the data active = inhibition above about 15%
rRNA inh HTS: reduced GFP signal of wild-type E. coli, primary screen, bacterial rRNA inhibitor project, GFP/RFP fluorescence, OD600, single point | AID 720706, 2013 | GFP signal change (wild-type ribosome), % (test concentration not listed) | E. coli WT GFP vs humanized-ribosome RFP mutants, 24 h; hits give low values; DMSO median 0, no signal -100 | 350,000 compounds, 1.6% hits;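 active = significant combined selectivity score with lowered wild-type GFP, culture density cut under 30%, mutant RFP and density less affected; inactive = any of these conditions unmet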
E-selectin induc: E-selectin induction in HUVECs, primary screen, imaging, HUVEC, immunofluorescence imaging, single point; normalized: neutral wells 0, TNF-alpha wells 100; 260,000 compounds, 0.37% hits; activation, % at 7.58 µM; P16581;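 active = mean E-selectin-positive cell signal at least 10% of the positive control, reached in at least 60% of replicates, without over 20% cell loss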
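Test system – human umbilical vein endothelial cells (HUVEC), E-selectin induction · Input – 3,000 HUVEC seeded per well · Buffer or medium – EGM-2, gelatin · Compound dosing – single-point compound dose · Detection – immunofluorescence imaging · Measure – percent E-selectin-positive cells · Controls – TNF-alpha high, DMSO low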
ERAP1 HTS inh: human ERAP1 aminopeptidase inhibitors, primary screen, biochemical, single point, plate reader. AID 652197, 2013. 340,000 compounds, 0.15% hits. inhibition, % at 10.7 µM. recombinant ERAP1, Leu-AMC fluorescence, 60 min. Endoplasmic reticulum aminopeptidase 1 (Homo sapiens), Q9NZ08;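 active = mean replicate inhibition of at least 30%, or all replicates individually reaching that 30% level; inactive = mean below 30% and not every replicate reaching it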;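 also: 0% = neutral control wells and 100% = L-leucinethiol positive control wells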
Target sequence (Q9NZ08 whole entry, looked up): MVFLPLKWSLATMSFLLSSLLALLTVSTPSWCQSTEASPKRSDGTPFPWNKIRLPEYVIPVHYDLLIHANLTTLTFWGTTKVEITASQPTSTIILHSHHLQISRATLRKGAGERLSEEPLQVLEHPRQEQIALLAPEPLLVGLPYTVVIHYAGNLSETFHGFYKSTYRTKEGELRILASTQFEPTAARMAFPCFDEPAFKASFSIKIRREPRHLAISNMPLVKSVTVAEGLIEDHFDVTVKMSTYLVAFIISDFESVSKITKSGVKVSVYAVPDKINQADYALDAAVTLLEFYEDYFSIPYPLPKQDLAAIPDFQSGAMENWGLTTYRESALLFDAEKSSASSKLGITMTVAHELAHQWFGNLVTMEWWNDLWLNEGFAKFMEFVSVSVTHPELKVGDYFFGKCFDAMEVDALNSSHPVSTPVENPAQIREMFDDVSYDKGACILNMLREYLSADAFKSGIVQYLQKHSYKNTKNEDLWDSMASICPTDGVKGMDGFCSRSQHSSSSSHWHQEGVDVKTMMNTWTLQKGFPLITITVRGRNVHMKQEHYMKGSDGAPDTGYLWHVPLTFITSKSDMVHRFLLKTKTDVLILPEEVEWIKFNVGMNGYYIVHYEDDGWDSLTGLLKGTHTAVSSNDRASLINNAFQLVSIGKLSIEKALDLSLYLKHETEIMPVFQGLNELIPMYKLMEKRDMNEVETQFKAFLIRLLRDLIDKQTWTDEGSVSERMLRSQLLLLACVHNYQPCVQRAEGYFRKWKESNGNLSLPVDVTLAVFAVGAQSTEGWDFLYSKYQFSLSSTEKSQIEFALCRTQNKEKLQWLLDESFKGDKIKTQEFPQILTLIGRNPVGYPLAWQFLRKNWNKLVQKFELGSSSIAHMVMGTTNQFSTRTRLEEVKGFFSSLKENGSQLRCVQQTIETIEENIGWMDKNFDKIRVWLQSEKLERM
The depositor's hits bear a star; · = not tested or not shown; ! = not confirmed by another sample.

SMILES	MLL AF4-AF9 inh	S100A4 inh HTS	SIRT5 inh	rRNA inh HTS	E-selectin induc	ERAP1 HTS inh
C[C@H](CO)N1C[C@H](C)[C@H](CN(C)Cc2ccc(-c3ccccc3)cc2)Oc2ccc(NC(=O)Cc3cn(C)c4ccccc34)cc2CC1=O	1	-25	11	1	2	-3
Cc1nc2nc(SCC(=O)NCCCN3CCCCC3)nn2c(C)c1Cc1ccccc1	-1	-9	-2	0	0	0
CC(C)(CNS(C)(=O)=O)SCc1ccc(Cl)cc1	-1	9	0	-32*	2	-1
COc1ccc(CN(C)C[C@H]2Oc3ccc(NC(=O)Nc4ccc(OC)cc4)cc3C(=O)N([C@H](C)CO)C[C@H]2C)cc1	4	-5	-3	2	0	-3
CCSc1ccc2c(c1)N(CCCN1CCN(C)CC1)c1ccccc1S2	65*	-3	-7	·	0	28
O=c1c2ccccc2nc2c3ccccc3c(NCc3ccccn3)nn12	-6	8	112*	-24	0	-1
Cc1ccc(S(=O)(=O)Nc2ccc3c(c2)C(=O)N([C@H](C)CO)C[C@H](C)[C@@H](CN(C)C(=O)Nc2ccc(C(F)(F)F)cc2)OCCCC[C@H](C)O3)cc1	-3	-3	16*	1	0	5
COc1cc(/C=N/NS(=O)(=O)c2ccc(C(C)(C)C)cc2)cc([N+](=O)[O-])c1O	-2	6	3	-36*	·	1
CCC(=O)N(C)C[C@H]1Oc2cc(C#CCOC)ccc2S(=O)(=O)N([C@H](C)CO)C[C@@H]1C	3	3	2	-1	0	1
C[C@H]1CN([C@@H](C)CO)C(=O)c2cccc(NC(=O)Nc3ccc(F)cc3)c2O[C@@H]1CN(C)C(=O)NC1CCCCC1	0	-46	0	-1	69*	1
CC(=O)N[C@@H]1CC[C@H](CCNC(=O)C2CC2)O[C@@H]1CO	-2	-3	0	2	0	-1
O=C(NC1CCCCCC1)c1cc2ccccc2oc1=O	-2	2	0	-24*	0	-2
COc1ccc2c3c([nH]c2c1)[C@H](CO)NCC31CCN(C(=O)Cc2ccncc2)CC1	·	·	·	-2	·	·
COc1cc(C=c2c3ccccc3n3c2cc(-c2ccccc2)[n+]3C)cc(OC)c1OC	29*	-72	0	-34	139*	7
COc1ccc(S(=O)(=O)N(C)C[C@@H]2Oc3cc(C#CC4CC4)ccc3S(=O)(=O)N([C@H](C)CO)C[C@H]2C)cc1	4	-9	15*	1	1	4
COc1ccc(NC(=O)N(C)C[C@@H]2OCCCC[C@H](C)Oc3ccc(NC(=O)NC(C)C)cc3C(=O)N([C@@H](C)CO)C[C@@H]2C)cc1	0	0	3	-2	0	3
CC(C)(C)N(Cc1ccccc1)C(=O)COC(=O)c1ccc([N+](=O)[O-])o1	6	-4	-2	·	-1	-2
C[C@@H]1CN([C@H](C)CO)C(=O)c2cc(NS(=O)(=O)c3cn(C)cn3)ccc2O[C@@H](C)CCCCO[C@@H]1CN(C)C(=O)C1CCCCC1	-6	3	12	-1	0	-1
C[C@H](CO)N1C[C@H](C)[C@H](CN(C)Cc2cccc(C(F)(F)F)c2)Oc2ncc(C#Cc3ccccc3)cc2C1=O	2	-7	29*	-1	0	-2
O=C(NC[C@@H]1CC[C@@H]2[C@@H](CN2Cc2cccc(Cl)c2)O1)C1CCC1	-4	0	-2	·	·	-1
COc1ccc(/C=C/c2cccc[n+]2C)c(O)c1	-15	0	9	7	·	5
Cc1noc(C)c1S(=O)(=O)N(C)C[C@@H]1Oc2c(cccc2N(C)C)C(=O)N([C@H](C)CO)C[C@@H]1C	-14	4	0	1	0	0
Cc1ccc(S(=O)(=O)NCC[C@@H]2CC[C@@H](NC(=O)C3CCOCC3)[C@H](CO)O2)cc1	0	99*	5	1	0	0
C[C@@H]1CN([C@H](C)CO)C(=O)c2cc(NC(=O)Cn3cnnn3)ccc2O[C@H]1CN(C)S(C)(=O)=O	-1	4	·	3	-6	-1
Cc1nn(-c2ccccc2)nc1C(=O)NNC(=O)c1cccc2ccccc12	-3	0	-1	-21*	0	0
SMILES	MLL AF4-AF9 inh	S100A4 inh HTS	SIRT5 inh	rRNA inh HTS	E-selectin induc	ERAP1 HTS inh
COc1ccccc1C#Cc1cnc2c(c1)C(=O)N([C@@H](C)CO)C[C@@H](C)[C@@H](CN(C)C)O2	5	4	3	4	1	1
Cc1ccc(S(=O)(=O)Oc2ccc(/C=C3/C(=N)N4C(=NC3=O)SN=C4S(C)(=O)=O)cc2)cc1	1	-3	6	-16	-1	4
CN(C)CCCNC(=O)/C(=C/c1ccc(-c2ccc([N+](=O)[O-])cc2)o1)NC(=O)c1ccccc1	4	-6	-4	2	·	7
CCOc1ccc(-n2c(-c3ccccc3)c[n+]3c2CCCCC3)cc1	-1	-3	0	-43*	0	-4
COC(CN(C)C(=O)c1ccc(CS(=O)(=O)c2ccccc2C)o1)OC	-2	0	-3	6	49*	-1
COc1cccc(-c2ccc3c(c2)[C@@H]2[C@@H](CCN2C(=O)C2CCCC2)[C@H](CO)N3)c1	32*	-2	4	-35	0	0
CC1=C/C(=N\Nc2ccccc2[N+](=O)[O-])CC(C)(C)C1	13	3	19*	-12	·	-1
Oc1ccc(N=Nc2c(O)ccc3ccccc23)cc1	6	-6	2	-63	·	1
CC1=NN(c2ccccc2)C(=O)/C1=C\C=C1\N(C)c2ccccc2C1(C)C	·	·	·	·	0	·
C[C@H](CO)N1C[C@H](C)[C@H](CN(C)C(=O)Nc2ccc(C(F)(F)F)cc2)OCc2cnnn2CCCC1=O	0	3	-3	-11*!	0	7
CO[C@H]1CN(C)C(=O)c2cc(NC(=O)c3cnccn3)ccc2OC[C@H](C)N(CC2CC2)C[C@@H]1C	-1	1	-1	-1	0	-1
COc1ccc(CN(C)C[C@@H]2OCCCC[C@@H](C)Oc3ccc(NC(=O)Nc4ccc5c(c4)OCO5)cc3C(=O)N([C@@H](C)CO)C[C@@H]2C)cc1	4	4	3	-1	0	-2
O=C(O)c1ccccc1C(=O)N1CCc2c([nH]c3ccccc23)C1C(F)(F)F (centres undefined)	-2	-2	-2	-30*	5	2
CC=Cc1ccc2n(c1=O)C[C@@H]1[C@@H](CO)[C@H](C(=O)NC3CCCCC3)N(CCC)[C@H]21 (mixture of isomers)	3	·	·	1	0	·
